Drawing on PubChem BioAssay AID692 (The Scripps Research Institute Molecular Screening Center, 2007), this text covers EC50 for eight molecules.

By pEC50 is commonly meant −log10 of the EC50, conventionally taken in molar units. One may read the EC50 as the concentration needed to bring the measured effect to its halfway point.

pEC50: −log10 of the molar value. The source made the active and inactive calls.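 The calls were made as follows: active = EC50 at or below a set limit; inactive = the rest.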

For the test, the target named is Steroidogenic factor 1 (Homo sapiens) (UniProt Q13285). The test is described as follows: SF-1 activators, concentration-response, dose response, cell-based, CHO-K1, Gal4-SF-1 LBD, luciferase luminescence (AID 692). Particulars: CHO-K1 Gal4-SF1 LBD luciferase reporter, activation. The method in brief: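 system = CHO-K1 Gal4–SF-1 LBD luciferase reporter cells | schedule = 20 h compound exposure, 37 °C | measured by = luminescence | read-out basis = % activation vs DMSO/mock-transfected cells, EC50 from four-parameter sigmoidal fit | replication = triplicate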
Chain of Steroidogenic factor 1 (Homo sapiens) (Q13285 whole entry, looked up, the tested form may be a part): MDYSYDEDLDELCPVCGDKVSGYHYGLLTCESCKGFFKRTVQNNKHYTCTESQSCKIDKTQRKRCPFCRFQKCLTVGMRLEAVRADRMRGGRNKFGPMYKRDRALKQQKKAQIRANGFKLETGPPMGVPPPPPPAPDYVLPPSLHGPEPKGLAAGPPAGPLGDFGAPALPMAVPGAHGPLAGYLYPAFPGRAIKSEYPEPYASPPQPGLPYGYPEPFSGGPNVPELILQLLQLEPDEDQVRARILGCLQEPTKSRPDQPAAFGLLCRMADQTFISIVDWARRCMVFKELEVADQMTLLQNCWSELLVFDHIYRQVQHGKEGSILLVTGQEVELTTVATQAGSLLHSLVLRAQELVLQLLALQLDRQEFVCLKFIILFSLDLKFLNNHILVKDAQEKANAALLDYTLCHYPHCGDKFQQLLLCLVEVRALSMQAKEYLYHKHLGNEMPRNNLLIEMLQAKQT
(In general: In a reporter assay the amount or activity of a reporter protein is the signal.)
Regarding `O=C1CCCC(O)=C1C=Nc1ccc(O)cc1`, the pEC50 was 5.42.
`CC1(C)CC(=O)C(C=Nc2ccccc2)=C(O)C1`: the negative-log EC50 (pEC50) was 5.17.
Still for that read-out and setting: to `COC(=O)c1ccc(/C(O)=C(\C#N)c2nc3ccccc3s2)cc1` belongs 5.57.
Consider `CC1(C)CC(=O)C(C=Nc2ccc3[nH]ncc3c2)=C(O)C1`, for which the EC50 was > 11 µM (inactive).
Regarding `COc1ccc(C(=O)/C=C/Nc2cccc(C)n2)cc1OC`, the negative logarithm of the EC50 (pEC50) was 6.40.
On the same count and under the same terms, for `C/C(N)=C(/C#N)C(=O)CSc1ccc2c(c1)OCCO2` the value was 5.54.
With `Cc1ccc(C2/C(=C(\O)c3cnn(-c4ccccc4)c3C)C(=O)C(=O)N2CCN(C)C)o1` (stereo not drawn), the negative logarithm of the EC50 (pEC50) is 5.44.
Consider `COc1cc(C2C3C(=O)N(c4ccccc4)C(=O)C3ON2c2ccccc2)ccc1O` (stereo not drawn), for which the EC50 entry was “inactive”.
